# Htt clearance – clearance of mutant huntingtin inclusions, primary screen, imaging, HeLa Exon1htt(103Q)mCFP, confocal imaging. aggregate imaging; zero = plate's median compound well. inhibition, % at 1.5 µM. 0.42% of 47,000 active. AID 853, 2007;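 active = inhibition of aggregate fluorescence above about 70%, also judged a hit by eye on the cell image, limit read from the data, passing the limit was not always enough; inconclusive = no rule stated for this call; inactive = not judged a hit on image review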;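 also: cells exposed to compound for three days before fixation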
# M1 antagonist – antagonists of rat M1 muscarinic receptor; Muscarinic acetylcholine receptor M1 (Rattus norvegicus), P08482; CHO-M1 cells, Fluo-4 calcium, ACh EC80 antagonist mode; stronger effect = lower value; B-score at 10 µM; 3.4% of 64,000 active; AID 628, 2007;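 active = calcium fluorescence response, raw or row-and-column corrected B-score, differing from the plate sample mean either way at a set confidence level, mostly lower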
# D1 mod – D1 CRE-luciferase signal change, two-sided – cell-based, HEK293 D1, dopamine EC30, D1 allosteric modulator project, primary screen | D(1A) dopamine receptor (Homo sapiens), P21728 | dopamine EC30 potentiation; actives deviate in either direction | B-score at 10 µM | 5.9% of 58,000 active | AID 641, 2007;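 active = luminescence count or its row- and column-corrected plate score outside the 99.7% band of the plate's sample wells, on either side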
# SF-1 act – activators of human SF-1, primary screen, cell-based, CHO-K1, Gal4-SF-1 LBD, luciferase luminescence. Steroidogenic factor 1 (Homo sapiens), Q13285. CHO-K1 Gal4-SF-1 LBD luciferase reporter; % increase over DMSO SF-1-specific signal. activation, % at 10 µM. 1.9% of 65,000 active. AID 522, 2006;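 active = activation above the mean activation of all tested compounds plus 3 SD, cut at about 50% in these data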
#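 Material: Transient Gal4-SF-1 LBD reporter, CHO-K1 | Input: 4,000 cells/well | Dosing: One dose, 10 µM compound, 1% DMSO | Incubation: 20 h compound treatment, 37 °C | Detection: SteadyLite luciferase luminescence | Evaluation: Percent activation relative to DMSO median and mock-transfected background | Benchmarks: DMSO-treated SF-1-transfected cells as negative, DMSO-treated mock-transfected cells lacking SF-1 as background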
# M1 ag – M1 muscarinic receptor agonists, primary screen, CHO-M1 cells, Fluo-4 calcium, agonist mode; B-score at 10 µM; Muscarinic acetylcholine receptor M1; AID 626, 2007; Fluo-4 calcium fluorescence; stronger effect = higher value; 3% of 64,000 active;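 active = fluorescence rise, raw or as B-score row- and column-corrected plate score, outside the 99.7% band of its plate's samples, either direction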
# RORA act – activators of orphan receptor RORA, primary screen, cell-based, luminescence | Nuclear receptor ROR-alpha (Homo sapiens), P35398 | CHO-K1 Gal4-RORA LBD luciferase reporter; percent increase over mock-subtracted basal signal | activation, % at 10 µM | 1.5% of 65,000 active | AID 560, 2006;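 active = activation above the mean of all tested compounds plus 3 SD, cut at about 49% in these data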;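 also: 0% = DMSO-treated RORA cells and 100% = added signal equal to DMSO minus mock-transfected cells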
# M1 agonist conf – rat M1 muscarinic receptor agonists, confirmation, CHO-M1 cells, Fluo-4 calcium, duplicate retest | fluorescence change (max-min) at 10 µM | 19% of 1,700 active | AID 1488, 2009 | shares compounds with M1 ag | Fluo-4 calcium fluorescence, agonist mode; actives lie on both sides;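 active = fluorescence change differs from the solvent-only DMSO control mean at a set confidence level in both duplicate runs; inconclusive = differs from solvent-only control mean in just one of two runs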;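 also: an EC20 dose of acetylcholine follows compound addition during the same imaging run; raw fluorescence intensity difference in instrument units with no normalization to controls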
# M4 agonist ctr – agonist activity at rat M4 receptor, confirmation, counter-screen for M1 allosteric modulator project, cell-based, agonist mode. 9% of 1,700 active. CHO M4/Gqi5 cells, Fluo-4 calcium fluorescence; actives lie on both sides. shares compounds with M1 ag. fluorescence change (max-min) at 10 µM. AID 1741, 2009;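 active = fluorescence change differing from the plate's solvent-only control wells at 99.7% confidence in both duplicates, whether higher or lower; inconclusive = differs from solvent controls in only one of two duplicates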
# Target sequence (P08485 whole entry, looked up): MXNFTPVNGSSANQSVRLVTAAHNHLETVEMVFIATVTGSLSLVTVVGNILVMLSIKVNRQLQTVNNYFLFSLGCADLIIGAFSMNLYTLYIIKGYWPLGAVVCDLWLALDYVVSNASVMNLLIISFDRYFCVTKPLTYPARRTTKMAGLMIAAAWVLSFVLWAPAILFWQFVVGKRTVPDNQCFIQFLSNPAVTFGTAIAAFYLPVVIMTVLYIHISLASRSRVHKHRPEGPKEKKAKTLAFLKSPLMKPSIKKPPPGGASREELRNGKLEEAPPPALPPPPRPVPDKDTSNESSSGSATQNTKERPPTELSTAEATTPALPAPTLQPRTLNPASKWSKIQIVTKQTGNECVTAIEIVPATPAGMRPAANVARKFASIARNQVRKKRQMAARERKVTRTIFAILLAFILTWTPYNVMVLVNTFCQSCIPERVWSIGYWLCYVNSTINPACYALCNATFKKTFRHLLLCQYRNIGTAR
# Starred values were filed as active, the others as inactive; ? = inconclusive; / = no result given. A selection: hits, their analogues and other compounds. The true share with any hit is near 11%.
SMILES,Htt clearance,M1 antagonist,D1 mod,SF-1 act,M1 ag,RORA act,M1 agonist conf,M4 agonist ctr
CC12CCC(C(=O)N3CCN(C(=O)C45CCC(C)(C(=O)O4)C5(C)C)CC3)(OC1=O)C2(C)C,19,0.12,0.98,7,0.024,10,/,/
N#Cc1c2n(c3c(=O)[nH]cnc13)CCCC2,38,0.58,0.32,-11,0.44,-12,/,/
CC(=O)N(C(C)=O)C1=C(C#N)C2(CCCCC2)Cc2ccccc21,-27,/,/,/,/,/,/,/
N=c1c(C(=O)NCc2ccc(F)cc2)cc2c(=O)n3ccccc3nc2n1CC1CCCO1 (configuration not stated),/,-0.97,-1.7,11,3.7*,-14,90*,?
COc1ccc(-n2c(C)cc(C(=O)COC(=O)Cn3cnc4ccccc43)c2C)cc1,-10,-3.4*,-1.9,3,5.5*,0,?,-37
O=C(Nc1ccc(N2CCOCC2)c(Cl)c1)c1ccc(Br)o1,18,-2.5*,-5*,67*,11*,55*,-8.3,-16
Cc1nnc(N2CCCCC2)c2ccccc12,/,0.096,/,-13,1.5,-2,/,/
Cc1ccc2c(c1)nnn2C1CCN(CC(=O)Nc2ccccc2N2CCOCC2)CC1,3,-0.047,-0.22,2,2.9*,3,-12,-5.7
O=S(=O)(c1cccs1)N1CCN(c2ncccn2)CC1,/,0.55,1.7,9,0.71,-3,/,/
O=C(COc1cccc(NC(=O)c2ccco2)c1)c1ccc(F)cc1,/,-1.1,-0.0021,31,5.7*,10,?,?
COCCCn1c(C(C)C)nc2oc3cc(OC)ccc3c(=O)c2c1=O,37,1.8,-0.047,12,13*,6,-10,-23
CCOc1ccc(C2CC(c3ccc(F)cc3)n3ncnc3N2)cc1 (configuration not stated),/,0.47,0.47,2,-0.11,28,/,/
N=c1nc(N2CCCCC2)cc(N)n1O,/,-0.32,0.39,-6,10*,-13,-4.4,-26
CCOC(=O)c1[nH]c(C)c(C(=O)Nc2cc(Cl)ccc2C)c1C,/,-1.4,0.24,-9,-0.36,-4,/,/
COCCn1nnnc1C(C(C)C)N(Cc1cccnc1)Cc1ccccc1Cl (configuration not stated),60,-0.23,-0.25,9,0.77,10,/,/
COc1cc(C2CC(=O)c3c([nH]c(C(=O)OCCOC(C)C)c3C)C2)cc(OC)c1OC (configuration not stated),9,0.22,-5.8,-34,3.2*,-25,-33*,-20
CC(=O)Nc1ccc(S(=O)(=O)NCC2CCC(C(=O)NCCC(C)C)CC2)cc1 (configuration not stated),21,1.3,-0.43,7,0.33,-15,/,/
O=C(CSc1ccccc1)Nc1ccc(S(=O)(=O)NCC2CCCO2)cc1 (configuration not stated),29,0.035,0.13,-5,0.024,-12,/,/
Cc1ccc(CN2C(=O)C(C)(C)Oc3ccc(C(=O)N4CCCCC4)cc32)cc1,8,0.22,0.02,-6,0.41,3,/,/
CC(=O)c1n[nH]nc1NC(=O)c1ccccc1,/,0.47,0.0011,24,2.8*,-7,?,-40
CCOC(=O)N1CCN(C2=Nc3cccc4cccc2c34)CC1,17,-11*,-0.19,-6,8.5*,7,107*,?
O=C(Nc1cccc(C(F)(F)F)c1)C1CCCN(c2ncccn2)C1 (configuration not stated),/,-0.98,-0.17,11,0.3,11,/,/
Nc1ncnc2nc(SCc3ccccc3)[nH]c12,/,1.1,/,-6,0.41,-18,/,/
CCN1C(=O)NC2=C(C(=O)c3ccccc32)C1c1ccccc1F (configuration not stated),-83,/,/,/,/,/,/,/
O=C(c1oc2ccccc2c1CSCc1ccccc1)N1CCN(c2ncccn2)CC1,-26,-0.74,-0.19,-22,7*,-22,-7.6,?
SMILES,Htt clearance,M1 antagonist,D1 mod,SF-1 act,M1 ag,RORA act,M1 agonist conf,M4 agonist ctr
CCn1c(=O)cc(SCC(=O)Nc2cccnc2)c2ccccc21,-6,0.041,-0.29,6,-0.75,-19,/,/
CC(Oc1ccc(Cl)cc1Cl)C(=O)Nc1ccncc1 (configuration not stated),/,-1,-2.9,-15,7.3*,5,-5,-19
CC(=O)N1CCN(c2ccccc2NC(=O)COc2cc(C)ccc2C(C)C)CC1,-30,-0.87,-5.3*,1,4.3*,-7,-26*,-56
CC(C)C(c1nnnn1Cc1ccc(F)cc1)N1CCN(C(=O)c2ccco2)CC1 (configuration not stated),/,0.14,-0.54,1,0.78,-5,/,/
CCOC(=O)Cn1c(=O)oc2cc(S(=O)(=O)Nc3ccc(F)cc3)ccc21,/,-1.1,0.37,0,3.8*,15,37,2.6
O=C(Nc1ccccc1)N(Cc1ccc2c(c1)OCO2)Cc1nc2ccccc2c(=O)[nH]1,1,-0.0029,0.51,14,0.53,-4,/,/
Cc1cc(C)cc(NC(=S)N2CCC(c3nc4ccccc4s3)CC2)c1,-7,/,/,/,/,/,/,/
OCCCc1nc2n(n1)C(c1ccccc1)C=C(c1ccccc1)N2 (configuration not stated),/,-0.19,-0.0043,-26,12*,-15,74*,16
c1csc(CCNc2ncnc3sc4c(c23)CCC4)c1,/,-1.3*,/,-76,3.9*,-72,3.1,-21
Cn1c(=O)c2c(SCC(=O)c3ccccc3)nc(C3CC3)nc2n(C)c1=O,/,-1,-1.3,-13,2.7*,-19,-13,-44
COc1ccc(NC(=O)Nc2ccccc2C(=O)N2CCCC2)cc1,9,/,-0.079,2,/,8,/,/
O=C(c1ccco1)N1CCN=C1SCc1ccccc1F,/,1.1,0.78,-16,-3.3*,-22,-15,-29
N#Cc1c(N)sc(=S)c2c1CCCCC2,26,-0.93,/,7,13*,5,2.2,-10
Cc1ccc2[nH]c(=O)c(CN(CCc3ccccc3)C(=O)N3CCOCC3)cc2c1,-5,-0.34,-0.1,2,14*,9,-7.9,?

# Compound activity from PubChem BioAssay.
